# Experimental data reported in paper PMC5508335 (Journal of Veterinary Internal Medicine, 2017).
# Key:
# dogs with MUE = assay: Retrospective survival of dogs with MUE given cytarabine CRI; assay type: in vivo, dog; conditions: 22 dogs, at least 1 CRI treatment; range 61 – 1312
# dogs with EPI = assay: Oral cobalamin supplementation in dogs with EPI, serum cobalamin; assay type: in vivo, dog; conditions: daily cyanocobalamin tablets, 28–199 days; 10 dogs; at inclusion 204
# Summary of the method: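 Dogs entered with EPI diagnosed by subnormal serum cTLI (reference 5–35 μg/L) and an initial serum cobalamin of 350 ng/L or less (reference 234–811 ng/L). All received daily oral cyanocobalamin tablets at 1 mg/tablet.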
# thyroid TT4 response = assay: TSH stimulation test, serum TT4; assay type: in vivo, dog; conditions: 6 dogs, oral hydrocortisone for 90 days
# [1] = system: dogs with spontaneously-arising glioma and meningioma; assay type: in vivo, dog; conditions: six dogs
# Summary of the method: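 Dogs with spontaneously arising glioma or meningioma received the oral test compound together with conventional therapies. Tolerability was assessed, with serial clinical and MRI outcome assessments.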
# [2] = system: canine, human, and murine glioma cell lines; assay: In vitro sensitivity of glioma cell lines; assay type: cell-based; conditions: monotherapy, biologically relevant exposures
# Summary of the method: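 Murine, canine and human glioma cell lines were tested for in vitro sensitivity to the test compound and to radiation, each given as monotherapy. PC-3 expression in the same lines was also evaluated.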
# [3] = system: healthy purpose-bred cats; conditions: in vivo
# diabetic cats = assay: One-year randomized trial of insulin types in diabetic cats; assay type: in vivo, cat; conditions: BID insulin, glargine=24, PZIR=22
compound,measurement,setting,value
Nc1ccn([C@@H]2O[C@H](CO)[C@@H](O)[C@@H]2O)c(=O)n1 [cytarabine],"Survival, median",dogs with MUE,258.5 days
cyanocobalamin [CBL],median serum CBL concentration after supplementation,dogs with EPI,"1,113 ng/L"
C[C@]12CCC(=O)C=C1CC[C@@H]1[C@@H]2[C@@H](O)C[C@@]2(C)[C@H]1CC[C@]2(O)C(=O)CO [hydrocortisone],mean basal serum TT4 concentration,thyroid TT4 response,0.32 µg/dL
C=CCc1cccc(/C=N/NC(=O)CN2CCN(Cc3ccccc3)CC2)c1O [PAC‐1],partial responses,[1],3 dogs
same,in vitro sensitivity of glioma cell lines,[2],show in vitro sensitivity
Cc1cccc([C@H](C)c2cnc[nH]2)c1C [dexmedetomidine],cats with successful emesis,[3],58%
PZIR: human-recombinant protamine zinc insulin,cats achieving remission,diabetic cats,23%
